≈ marks a conversion by molar mass, not a printed value.
Experiments:
[1] = tested on: Pseudomonas aeruginosa; experiment: Antibacterial activity against Pseudomonas aeruginosa PAO1 harboring siderophore receptor piuA and pirA double mutant in Mueller-Hinton broth medium by CLSI broth microdilution method; type: functional
Summary of the method: (§1)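 MIC by CLSI broth microdilution in standard Mueller Hinton broth. Tested against wild-type P. aeruginosa PAO1 and an isogenic panel lacking one or more siderophore receptors.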

[2] = tested on: Pseudomonas aeruginosa; experiment: Ratio of MIC for Pseudomonas aeruginosa PAO1 harboring siderophore receptor pirA mutant to MIC for wild type Pseudomonas aeruginosa PAO1 in Mueller-Hinton broth medium by CLSI broth microdilution method; type: functional
Summary of the method: (§2)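 Receptor-deficient PAO1 strain MIC divided by parent PAO1 MIC. Both MICs were obtained by CLSI broth microdilution in standard Mueller Hinton broth. A shift greater than 4× was taken to indicate that the deleted receptor(s) take part in drug uptake.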

[3] = tested on: Pseudomonas aeruginosa; experiment: Ratio of MIC for Pseudomonas aeruginosa PAO1 harboring siderophore receptor fpvA mutant to MIC for wild type Pseudomonas aeruginosa PAO1 in Mueller-Hinton broth medium by CLSI broth microdilution method; type: functional; summary of the method: as §2
[4] = tested on: Pseudomonas aeruginosa; experiment: Ratio of MIC for Pseudomonas aeruginosa PAO1 harboring siderophore receptor pfeA mutant to MIC for wild type Pseudomonas aeruginosa PAO1 in Mueller-Hinton broth medium by CLSI broth microdilution method; type: functional; summary of the method: as §2
[5] = tested on: Pseudomonas aeruginosa; experiment: Ratio of MIC for Pseudomonas aeruginosa PAO1 harboring siderophore receptor piuA, pfeA and pirA mutant to MIC for wild type Pseudomonas aeruginosa PAO1 in Mueller-Hinton broth medium by CLSI broth microdilution method; type: functional
Summary of the method: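 Broth microdilution MIC per CLSI in standard Mueller-Hinton broth, run against wild-type P. aeruginosa PAO1 and isogenic PAO1 strains lacking one or more siderophore receptors. Value is the mutant-strain MIC divided by the PAO1 MIC.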

[6] = tested on: Pseudomonas aeruginosa; experiment: Ratio of MIC for Pseudomonas aeruginosa PAO1 harboring siderophore receptor fpvA mutant to MIC for wild type Pseudomonas aeruginosa PAO1 in medium containing low-Fe by CLSI broth microdilution method; type: functional
Summary of the method: (§3)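 Ratio of strain MIC to PAO1 MIC. Both MICs were obtained by CLSI broth microdilution in iron-depleted modified Mueller Hinton broth. A shift greater than 4× versus the parent was read as the deleted receptor(s) taking part in uptake.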

[7] = tested on: Pseudomonas aeruginosa; experiment: Ratio of MIC for Pseudomonas aeruginosa PAO1 harboring siderophore receptor pfeA mutant to MIC for wild type Pseudomonas aeruginosa PAO1 in medium containing low-Fe by CLSI broth microdilution method; type: functional; summary of the method: as §3
[8] = tested on: Pseudomonas aeruginosa; experiment: Ratio of MIC for wild type Pseudomonas aeruginosa PAO1 in MHB medium to MIC for wild type Pseudomonas aeruginosa PAO1 in medium containing low-Fe by CLSI broth microdilution method; type: functional
Summary of the method: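 MICs for wild-type P. aeruginosa PAO1 were determined by CLSI broth microdilution in standard Mueller Hinton broth and, in parallel, in a modified broth depleted of iron to mimic the low-iron in vivo environment. The ratio compares the MIC in standard MHB with the MIC in iron-depleted broth.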

[9] = tested on: Pseudomonas aeruginosa; experiment: Ratio of MIC for Pseudomonas aeruginosa PAO1 harboring siderophore receptor piuA mutant in MHB medium to MIC for Pseudomonas aeruginosa PAO1 harboring siderophore receptor piuA mutant in medium containing low-Fe by CLSI broth microdilution method; type: functional
[10] = tested on: Pseudomonas aeruginosa; experiment: Ratio of MIC for Pseudomonas aeruginosa PAO1 harboring siderophore receptor piuA and fpvA double mutant in MHB medium to MIC for Pseudomonas aeruginosa PAO1 harboring siderophore receptor piuA and fpvA double mutant in medium containing low-Fe by CLSI broth microdilution method; type: functional
[11] = tested on: Pseudomonas aeruginosa; experiment: Antibacterial activity against Pseudomonas aeruginosa PAO1 harboring siderophore receptor piuA and fptA double mutant in medium containing aztreonam and low-Fe by CLSI broth microdilution method; type: functional
[12] = tested on: Pseudomonas aeruginosa; experiment: Antibacterial activity against Pseudomonas aeruginosa PAO1 harboring siderophore receptor piuA and pirA double mutant in medium containing aztreonam and low-Fe by CLSI broth microdilution method; type: functional
[13] = tested on: Pseudomonas aeruginosa; experiment: Ratio of MIC for Pseudomonas aeruginosa PAO1 harboring siderophore receptor piuA mutant to MIC for wild type Pseudomonas aeruginosa PAO1 in medium containing aztreonam and low-Fe by CLSI broth microdilution method; type: functional
[14] = tested on: Pseudomonas aeruginosa; experiment: Ratio of MIC for Pseudomonas aeruginosa PAO1 harboring siderophore receptor fpvA mutant to MIC for wild type Pseudomonas aeruginosa PAO1 in medium containing aztreonam and low-Fe by CLSI broth microdilution method; type: functional
[15] = tested on: Pseudomonas aeruginosa; experiment: Ratio of MIC for Pseudomonas aeruginosa PAO1 harboring siderophore receptor piuA and pfeA double mutant to MIC for wild type Pseudomonas aeruginosa PAO1 in medium containing aztreonam and low-Fe by CLSI broth microdilution method; type: functional
[16] = tested on: Escherichia coli; experiment: Antibacterial activity against Escherichia coli DH5alpha expressing beta-lactamase CTX-M-15 by CLSI broth microdilution method; type: functional; conditions: DH5[alpha]
[17] = tested on: Pseudomonas aeruginosa; experiment: Antibacterial activity against Pseudomonas aeruginosa PAO1 by CLSI broth microdilution method; type: functional
[18] = tested on: Pseudomonas aeruginosa; experiment: Antibacterial activity against Pseudomonas aeruginosa 1091-05 by CLSI broth microdilution method; type: functional
[19] = target: Penicillin-binding protein 1A (Pseudomonas aeruginosa PAO1, UniProt Q07806); experiment: Displacement of fluorescent Bocillin FL from N-terminal His tagged Pseudomonas aeruginosa PAO1 PBP1a (residues 36 to 822) expressed in Escherichia coli BL21 (Gold cells)
Sequence of Penicillin-binding protein 1A (Q07806 whole entry, the tested form may be a part): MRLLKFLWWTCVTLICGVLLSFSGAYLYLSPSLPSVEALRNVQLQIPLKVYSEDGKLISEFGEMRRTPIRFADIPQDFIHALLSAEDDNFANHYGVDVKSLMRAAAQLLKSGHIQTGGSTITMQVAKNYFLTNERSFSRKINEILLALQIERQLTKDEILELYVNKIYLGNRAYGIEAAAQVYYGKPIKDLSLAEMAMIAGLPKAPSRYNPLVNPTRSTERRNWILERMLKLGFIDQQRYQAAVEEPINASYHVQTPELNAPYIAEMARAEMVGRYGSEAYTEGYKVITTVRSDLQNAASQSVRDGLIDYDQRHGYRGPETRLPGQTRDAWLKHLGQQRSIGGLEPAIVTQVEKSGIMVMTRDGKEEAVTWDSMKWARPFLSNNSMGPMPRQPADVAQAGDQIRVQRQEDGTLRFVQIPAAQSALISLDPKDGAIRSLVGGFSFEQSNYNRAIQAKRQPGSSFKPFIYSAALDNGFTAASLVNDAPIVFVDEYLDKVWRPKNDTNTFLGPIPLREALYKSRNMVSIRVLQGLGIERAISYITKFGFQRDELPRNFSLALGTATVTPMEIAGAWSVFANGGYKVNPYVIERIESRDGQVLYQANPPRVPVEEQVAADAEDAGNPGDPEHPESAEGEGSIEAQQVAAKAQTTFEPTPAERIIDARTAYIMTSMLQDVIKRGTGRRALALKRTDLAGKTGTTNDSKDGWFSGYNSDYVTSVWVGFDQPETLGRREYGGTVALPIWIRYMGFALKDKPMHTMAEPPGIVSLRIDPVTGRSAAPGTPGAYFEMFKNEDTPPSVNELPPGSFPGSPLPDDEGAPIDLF

[20] = Displacement of fluorescent Bocillin FL from Pseudomonas aeruginosa PBP2
[21] = tested on: Pseudomonas aeruginosa; experiment: Antibacterial activity against Pseudomonas aeruginosa PAO1 harboring siderophore receptor piuA mutant in Mueller-Hinton broth medium by CLSI broth microdilution method; type: functional; summary of the method: as §1
[22] = tested on: Pseudomonas aeruginosa; experiment: Antibacterial activity against Pseudomonas aeruginosa PAO1 harboring siderophore receptor fpvA mutant in Mueller-Hinton broth medium by CLSI broth microdilution method; type: functional; summary of the method: as §1
[23] = tested on: Pseudomonas aeruginosa; experiment: Antibacterial activity against Pseudomonas aeruginosa PAO1 harboring siderophore receptor piuA and fpvA double mutant in Mueller-Hinton broth medium by CLSI broth microdilution method; type: functional; summary of the method: as §1

CC(C)(O/N=C(\C(=O)N[C@H]1CON(C2(C(=O)O)C[C@H](N3C(=O)c4cc(O)c(O)cc4C3=O)C(=O)O2)C1=O)c1csc(N)n1)C(=O)O (stereo partly drawn)
MIC [1]: 16 µg/mL (≈ 24.1 µM) | Ratio [2]: 1 | Ratio [3]: 32 | Ratio [4]: 1 | Ratio [5]: 32 | Ratio [6]: 1 | Ratio [7]: 1 | Ratio [8]: 16 | Ratio [9]: 64 | Ratio [10]: 64 | MIC [11]: 4 µg/mL (≈ 6.04 µM) | MIC [12]: 4 µg/mL (≈ 6.04 µM) | Ratio [13]: 1 | Ratio [14]: 0.5 | Ratio [15]: 1 | MIC [16]: 0.015 µg/mL (≈ 0.0226 µM) | MIC [17]: 0.5 µg/mL (≈ 0.755 µM) | MIC [18]: 0.5 µg/mL (≈ 0.755 µM) | IC50 [19]: 30 nM | IC50 [20]: 3700 nM | MIC [21]: 8 µg/mL (≈ 12.1 µM) | MIC [22]: 16 µg/mL (≈ 24.1 µM) | MIC [23]: 16 µg/mL (≈ 24.1 µM)

From ChEMBL document CHEMBL3259701, “Siderophore receptor-mediated uptake of lactivicin analogues in gram-negative bacteria” (J Med Chem, 2014)
